Laboratory results published in ChEMBL document CHEMBL2390929, “New nitric oxide donating 1,2,4-triazole/oxime hybrids: synthesis, investigation of anti-inflammatory, ulceroginic liability and antiproliferative activities” (Bioorg Med Chem, 2013).

Tests used:
SK-MEL-5 = experiment: Cytotoxicity against human SK-MEL-5 cells assessed as cell growth at 10^-5 M after 48 hrs by SRB assay; type: functional; conditions: SK-MEL-5, 48 h, read-out: Activity
How it was run: (§1)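 NCI-60 one-dose screen across nine tumour subpanels. Each agent added once at 10^-5 M, cultures incubated 48 h. Endpoint is sulforhodamine B protein staining read spectrophotometrically. Output is percent growth of treated cells relative to untreated controls.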

T47D = experiment: Cytotoxicity against human T47D cells assessed as cell growth at 10^-5 M after 48 hrs by SRB assay; type: functional; conditions: read-out: Activity; how it was run: as §1
MDA-MB-435 = experiment: Cytotoxicity against human MDA-MB-435 cells assessed as cell growth at 10^-5 M after 48 hrs by SRB assay; type: functional; conditions: MDA-MB-435, 48 h, read-out: Activity
How it was run: (§2)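 NCI 60-cell-line primary one-dose screen across nine tumour subpanels. Compound added at a single concentration of 10^-5 M and cultures incubated 48 h. Endpoint was sulforhodamine B protein staining read spectrophotometrically, with growth expressed as percent of untreated control cells.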

HOP-62 = experiment: Cytotoxicity against human HOP62 cells assessed as cell growth at 10^-5 M after 48 hrs by SRB assay; type: functional; conditions: HOP-62, 48 h, read-out: Activity; how it was run: as §2
SN12C = experiment: Cytotoxicity against human SN12C cells assessed as cell growth at 10^-5 M after 48 hrs by SRB assay; type: functional; conditions: read-out: Activity; how it was run: as §1
HCT-116 = experiment: Cytotoxicity against human HCT116 cells assessed as cell growth at 10^-5 M after 48 hrs by SRB assay; type: functional; conditions: HCT-116, 48 h, read-out: Activity; how it was run: as §2
Rattus norvegicus [1] = experiment: Antiinflammatory activity in albino rat assessed as inhibition of carrageenan-induced paw edema at 0.28 mmol/kg, po after 1 hr relative to control; type: functional
How it was run: (§3)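 Adult male albino rats (120–140 g), four per group, fasted 24 h with water allowed. Test agent suspended in 0.5% w/v aqueous CMC and given orally at 0.28 mmol/kg; controls received CMC alone. After 30 min, 0.1 mL fresh 1% carrageenan in saline was injected subplantar into the right hind paw and saline into the left. Paw thickness was measured by Vernier caliper; % inhibition = [(VR−VL)control − (VR−VL)treated]/(VR−VL)control ×100. Mean ± SEM, one-way ANOVA.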

[2] = Induction of nitric oxide release in phosphate buffer at pH 7.4 at 0.1 mM after 1 hr by Griess method in presence of 0.5 mM of N-acetylcysteine; type: physicochemical; conditions: pH 7.4, 1 h, 100 µM
How it was run: (§4)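 Compound in DMF diluted to final 10^-4 M in 1:1 50 mM phosphate buffer pH 7.4/MeOH with 5×10^-4 M N-acetylcysteine, 37 °C. Aliquot mixed with Griess reagent, 10 min at room temperature, A546 read. Nitrite quantified against sodium nitrite standards (10–80 nmol/mL); NO expressed as mol/mol. n = 4 reaction mixtures per compound.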

MDA-MB-468 = experiment: Cytotoxicity against human MDA-MB-468 cells assessed as cell growth at 10^-5 M after 48 hrs by SRB assay; type: functional; conditions: MDA-MB-468, 48 h, read-out: Activity; how it was run: as §2
SF-268 = experiment: Cytotoxicity against human SF268 cells assessed as cell growth at 10^-5 M after 48 hrs by SRB assay; type: functional; conditions: SF-268, 48 h, read-out: Activity; how it was run: as §2
Rattus norvegicus [3] = experiment: Antiinflammatory activity in albino rat assessed as inhibition of carrageenan-induced paw edema at 0.28 mmol/kg, po after 2 hrs relative to control; type: functional; how it was run: as §3
[4] = Induction of nitric oxide release in phosphate buffer at pH 7.4 at 0.1 mM after 3 hrs by Griess method in presence of 0.5 mM of N-acetylcysteine; type: physicochemical; conditions: pH 7.4, 3 h, 100 µM; how it was run: as §4
UACC-257 = experiment: Cytotoxicity against human UACC257 cells assessed as cell growth at 10^-5 M after 48 hrs by SRB assay; type: functional; conditions: UACC-257, 48 h, read-out: Activity; how it was run: as §1
SF-539 = experiment: Cytotoxicity against human SF539 cells assessed as cell growth at 10^-5 M after 48 hrs by SRB assay; type: functional; conditions: SF-539, 48 h, read-out: Activity; how it was run: as §2
Rattus norvegicus [5] = experiment: Antiinflammatory activity in albino rat assessed as inhibition of carrageenan-induced paw edema at 0.28 mmol/kg, po after 3 hrs relative to control; type: functional; how it was run: as §3
NCI-H226 = experiment: Cytotoxicity against human NCI-H226 cells assessed as cell growth at 10^-5 M after 48 hrs by SRB assay; type: functional; conditions: NCI-H226, 48 h, read-out: Activity; how it was run: as §2
HOP-92 = experiment: Cytotoxicity against human HOP92 cells assessed as cell growth at 10^-5 M after 48 hrs by SRB assay; type: functional; conditions: HOP-92, 48 h, read-out: Activity; how it was run: as §2
MDA-MB-231 = experiment: Cytotoxicity against human MDA-MB-231 cells assessed as cell growth at 10^-5 M after 48 hrs by SRB assay; type: functional; conditions: MDA-MB-231, 48 h, read-out: Activity; how it was run: as §2
[6] = Induction of nitric oxide release in phosphate buffer at pH 7.4 at 0.1 mM after 2 hrs by Griess method in presence of 0.5 mM of N-acetylcysteine; type: physicochemical; conditions: pH 7.4, 2 h, 100 µM; how it was run: as §4
PC-3 = experiment: Cytotoxicity against human PC3 cells assessed as cell growth at 10^-5 M after 48 hrs by SRB assay; type: functional; conditions: PC-3, 48 h, read-out: Activity; how it was run: as §2
COLO 205 = experiment: Cytotoxicity against human COLO205 cells assessed as cell growth at 10^-5 M after 48 hrs by SRB assay; type: functional; conditions: COLO 205, 48 h, read-out: Activity; how it was run: as §2
ACHN = experiment: Cytotoxicity against human ACHN cells assessed as cell growth at 10^-5 M after 48 hrs by SRB assay; type: functional; conditions: read-out: Activity; how it was run: as §2
LOX IMVI = experiment: Cytotoxicity against human LOXIMVI cells assessed as cell growth at 10^-5 M after 48 hrs by SRB assay; type: functional; conditions: read-out: Activity; how it was run: as §2
HL-60(TB) = experiment: Cytotoxicity against human HL-60(TB) cells assessed as cell growth at 10^-5 M after 48 hrs by SRB assay; type: functional; conditions: HL-60, 48 h, read-out: Activity
How it was run: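 NCI 60-cell-line one-dose screen: compound added to cultures at a single concentration of 10^-5 M, incubated 48 h. End point by sulforhodamine B protein staining, read spectrophotometrically. Value is percent growth of treated cells relative to untreated control cells.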

SNB-19 = experiment: Cytotoxicity against human SNB19 cells assessed as cell growth at 10^-5 M after 48 hrs by SRB assay; type: functional; conditions: SNB-19, 48 h, read-out: Activity; how it was run: as §1
OVCAR-3 = experiment: Cytotoxicity against human OVCAR3 cells assessed as cell growth at 10^-5 M after 48 hrs by SRB assay; type: functional; conditions: OVCAR-3, 48 h, read-out: Activity; how it was run: as §2
OVCAR-4 = experiment: Cytotoxicity against human OVCAR4 cells assessed as cell growth at 10^-5 M after 48 hrs by SRB assay; type: functional; conditions: OVCAR-4, 48 h, read-out: Activity; how it was run: as §2
HT-29 = experiment: Cytotoxicity against human HT-29 cells assessed as cell growth at 10^-5 M after 48 hrs by SRB assay; type: functional; conditions: HT-29, 48 h, read-out: Activity; how it was run: as §2
RPMI-8226 = experiment: Cytotoxicity against human RPMI8226 cells assessed as cell growth at 10^-5 M after 48 hrs by SRB assay; type: functional; conditions: RPMI-8226, 48 h, read-out: Activity; how it was run: as §2

Compound | growth at 10 µM (SK-MEL-5) [%] | growth at 10 µM (T47D) [%] | growth at 10 µM (MDA-MB-435) [%] | growth at 10 µM (HOP-62) [%] | growth at 10 µM (SN12C) [%] | growth at 10 µM (HCT-116) [%] | inhibition in vivo at 280 µmol/kg (Rattus norvegicus [1]) [%] | Activity [2] [mol/mol] | growth at 10 µM (MDA-MB-468) [%] | growth at 10 µM (SF-268) [%] | inhibition in vivo at 280 µmol/kg (Rattus norvegicus [3]) [%] | Activity [4] [mol/mol] | growth at 10 µM (UACC-257) [%] | growth at 10 µM (SF-539) [%] | inhibition in vivo at 280 µmol/kg (Rattus norvegicus [5]) [%] | growth at 10 µM (NCI-H226) [%] | growth at 10 µM (HOP-92) [%] | growth at 10 µM (MDA-MB-231) [%] | Activity [6] [mol/mol] | growth at 10 µM (PC-3) [%] | further results
CCn1c(SC/C(=N/O)c2ccccc2)nnc1-c1ccc(OC)c(OC)c1 | 96.3 | 99.6 | 116 | 85.9 | 99.5 | 108 | 61 | 0.06 | 111 | 101 | 67 | 0.2 | 104 | 100 | 71 | 97.6 | 107 | 104 | 0.13 | 101 | growth at 10 µM (COLO 205): 93.5%; growth at 10 µM (ACHN): 103%; growth at 10 µM (LOX IMVI): 93%; growth at 10 µM (HL-60(TB)): 95.8%; growth at 10 µM (SNB-19): 99.9%; growth at 10 µM (OVCAR-3): 106%; growth at 10 µM (OVCAR-4): 97.5%; growth at 10 µM (HT-29): 100%; growth at 10 µM (RPMI-8226): 101%
COc1ccc(-c2nnc(SC/C(=N/O)c3ccccc3)n2-c2ccccc2)cc1 | 93.9 | 86 | 102 | 111 | 97.9 | 93.2 | 58 | 0.08 | 96.5 | 117 | 63 | 0.09 | 98 | 107 | 63 | 103 | 101 | 117 | 0.08 | 86.4 | growth at 10 µM (COLO 205): 116%; growth at 10 µM (ACHN): 107%; growth at 10 µM (LOX IMVI): 101%; growth at 10 µM (HL-60(TB)): 95.9%; growth at 10 µM (SNB-19): 97.3%; growth at 10 µM (OVCAR-3): 111%; growth at 10 µM (OVCAR-4): 86.4%; growth at 10 µM (HT-29): 95.1%; growth at 10 µM (RPMI-8226): 73.5%
COc1ccc(-c2nnc(SC/C(=N/O)c3ccccc3)n2-c2ccccc2)cc1OC | 85.8 | 90.1 | 109 | 99.2 | 94.5 | 92 | 55 | 0.15 | 107 | 110 | 61 | 0.18 | 101 | 103 | 67 | 94.9 | 86.5 | 87.5 | 0.17 | 91.6 | growth at 10 µM (COLO 205): 100%; growth at 10 µM (ACHN): 95.4%; growth at 10 µM (LOX IMVI): 90.3%; growth at 10 µM (HL-60(TB)): 68.2%; growth at 10 µM (SNB-19): 101%; growth at 10 µM (OVCAR-3): 106%; growth at 10 µM (OVCAR-4): 90.4%; growth at 10 µM (HT-29): 97.5%; growth at 10 µM (RPMI-8226): 69.4%
